The source of these data is ChEMBL document CHEMBL1649415, “Synthesis, physicochemical characterization, and biological activities of new carnosine derivatives stable in human serum as potential neuroprotective agents” (J Med Chem, 2011).

Calls of active or inactive are those of the source. The rule behind the calls is not given here.

A short description of series [1]: Antioxidant activity assessed as 4-hydroxy-trans-2,3-nonenal scavenging activity at 1 mM after 24 hrs by HPLC relative to control. The series is classed as functional. A digest of the protocol:
(§1)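 HNE (50 µM final) incubated with compound (1 mM final) in 1 mM phosphate buffer pH 7.4 at 37 °C for up to 24 h. Samples were injected directly onto reverse-phase C18 HPLC to measure remaining HNE. Scavenging % = 100 − (HNE left with scavenger / HNE left in control × 100); mean ± SEM.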

Series [2] deals with Serum. As to the kind of experiment: Stability of the compound in human serum after 3 hrs. The series is classed as ADME, cell-free. In a few lines:
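Compound added from a 10 mM aqueous stock to human serum preheated to 37 °C, giving 0.5 mM final, and incubated at 37 ± 0.5 °C. At intervals, aliquots were deproteinized with an equal volume of acetonitrile/0.1% TFA, centrifuged and filtered. Analysis by RP-HPLC on C18 with methanol/20 mM sodium acetate pH 4.5-5 mM SDS (80/20 to 60/40).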

Series [3] can be described thus: Lipophilicity, log D of the compound by shake-flask technique. The settings on record: octanol/water. The series is classed as physicochemical. A digest of the protocol:
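Shake-flask at pH 7.4, in phosphate buffer with ionic strength 0.15 M KCl and mutually presaturated n-octanol (4 h). Compound about 0.1 mM in the aqueous phase, shaken about 20 min, then centrifuged. Aqueous concentration measured by UV at 230 nm; at least seven log D determinations per compound.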

The nature of series [4]: Antioxidant activity against CuSO4-induced LDL oxidation assessed as delta-lag time at 100 uM by antioxidation assay. The series is classed as functional. In a few lines:
(§2)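 Human plasma LDL (EDTA-treated donor plasma, density 1.019-1.063 g/mL fraction by ultracentrifugation, desalted) diluted in 10 mM phosphate buffer pH 7.4 to 50 µg protein/mL. Compound added at 100 µM final, oxidation started with CuSO4 2.5 µM final at 37 °C. Conjugated dienes followed at 234 nm over 6 h. Lag-time change versus control and propagation rate (ε234 = 29500 M-1 cm-1) derived; mean ± SEM.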

A short description of series [5]: Antioxidant activity assessed as 4-hydroxy-trans-2,3-nonenal scavenging activity at 1 mM after 1 hr by HPLC relative to control. The series is classed as functional. A digest of the protocol: as §1
Series [6] in a line: Antioxidant activity against CuSO4-induced LDL oxidation measured per mg og LDL product assessed as propagation rate of the oxidation at 100 uM by antioxidation assay. The series is classed as functional. A digest of the protocol:
as §2

A short description of series [7]: Antioxidant activity assessed as 4-hydroxy-trans-2,3-nonenal scavenging activity at 1 mM after 6 hrs by HPLC relative to control. The series is classed as functional. A digest of the protocol: as §1
Series [8] has as its system Neuron. As to the kind of experiment: Cytoprotective effect in mouse primary hippocampal neuron assessed as reduction in 4-hydroxy-trans-2,3-nonenal-induced damage at 100 uM after 24 hrs. The series is classed as functional, Hippocampus. Also noted: scale not given: the % may be the effect or the level left. A digest of the protocol:
(§3)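 They were grown 6 days in B-27 neurobasal medium at 37 °C, 5% CO2. Compound (100 µM in medium) was given alone or as pretreatment before HNE 10 µM, for 24 h. Death was scored by trypan blue exclusion against pre-incubation counts; mean ± SEM, n = 4-7, paired t test.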

Series [9] in a line: Drug level in Wistar rat blood at 20 mg/kg, iv after 1.5 hrs. The note with it: whole blood, read-out: Drug uptake. The series is classed as ADME, organism-based. Also noted: dose 20 mg/kg, route intravenous. A digest of the protocol: (§4)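 Male Wistar rats, 200-250 g, given 20 mg/kg i.v. in 0.9% saline; 3 rats per time point, killed at 1.5 or 3 h. Heparinized blood and brain homogenized in equal volume of cold water were deproteinized with acetonitrile/0.1% TFA, centrifuged and filtered. RP-HPLC on C18 with methanol/20 mM sodium acetate pH 4.5-5 mM SDS (70/30), detection 210 and 223 nm; spiked untreated-rat samples used as standards.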

Series [10] in a line: Drug level in Wistar rat brain measured per gram of tissue at 20 mg/kg, iv after 3 hrs. The series is classed as ADME, organism-based. The arrangement: dose 20 mg/kg, route intravenous. The settings on record: read-out: Drug uptake. In a few lines:
as §4

Series [11] deals with Neuron. Put plainly: Cytoprotective effect in mouse primary hippocampal neuron assessed as reduction in 4-hydroxy-trans-2,3-nonenal-induced neuronal disruption at 100 uM after 24 hrs. The series is classed as functional, tissue-based. The note with it: Hippocampus. In a few lines: as §3
Series [12] is described as follows: Drug level in Wistar rat brain measured per gram of tissue at 20 mg/kg, iv after 1.5 hrs. The series is classed as ADME, organism-based. The arrangement: dose 20 mg/kg, route intravenous. The settings on record: read-out: Drug uptake. A digest of the protocol: as §4
Series [13] in a line: Toxicity in mouse primary hippocampal neuron assessed as adverse effect at 100 uM after 24 hrs. The series is classed as tissue-based, Hippocampus.

For `NCCC(=O)N[C@@H](Cc1c[nH]cn1)C(=O)NCc1ccccc1.O=C(O)C(F)(F)F`, the Activity in series [1] is 72.8%; in series [5] it was 7.2%; in series [6], 5.2 nmol/min; in [7], 29.3%. For the same compound, the Stability result in series [2] was “Stable”. Also, the logD in series [3] is -1.76. Moreover, in series [4], the TIME was 1.42 h.

On to `CCCNC(=O)[C@H](Cc1c[nH]cn1)NC(=O)CCN.O=C(O)C(F)(F)F`, for which the Activity is 40% in series [8]; 81% in series [1]; 12.5% in series [5]; 7.7 nmol/min in [6]; 42.7% in series [7]; “Non-toxic” in series [13]. In addition, the values for the concentration at 1.5 h in [9] and in series [12] were 260 ng/mL and 600 ng/g, respectively. Further, in series [2], the Stability entry is reported as “Stable”. In [3], this compound yielded a log distribution coefficient (logD) of -2.72. Moreover, in [10], the concentration at 3 h was found to be 1100 ng/g. Besides, the TIME in series [4] stood at 1.13 h. Moreover, the outcome in series [11] was Active.

Consider `CCCCCCCCCCCCNC(=O)[C@H](Cc1c[nH]cn1)NC(=O)CCN.O=C(O)C(F)(F)F`, for which the Stability entry in series [2] is recorded as “Stable”. The compound also had a logD in series [3] of 0.93. Besides, the TIME in series [4] was -0.05 h. Besides, the Activity in [6] was determined as 14.5 nmol/min.

As to `CCCCNC(=O)[C@H](Cc1c[nH]cn1)NC(=O)CCN.O=C(O)C(F)(F)F`, the Activity in series [1] was 75.2%; in [5], 12.5%; in series [6], 5.7 nmol/min; in series [7], 36.2%. Further, the Stability entry in series [2] was “Stable”. In series [3], this compound returned a logD of -2.01. Besides, the TIME in series [4] was found to be 1.37 h.

Consider `NCCC(=O)N[C@@H](Cc1c[nH]cn1)C(=O)O` [CARNOSINE], for which the Activity in series [8] is 6%; in series [1] it was 88.8%; in series [5] it was 20.4%; in [6], 5.8 nmol/min; in [7], 59.6%. Further, the TIME in series [4] was determined as 1.12 h.

`CCNC(=O)[C@H](Cc1c[nH]cn1)NC(=O)CCN.O=C(O)C(F)(F)F`: the Activity in series [1] is 70.9%; in series [5] it was 8.4%; in series [6] it was 7 nmol/min; in series [7] it was 32.9%. The Stability entry in series [2] was “Stable”. In addition, the TIME in series [4] turned out to be 1.13 h.

With `NCCC(=O)N[C@@H](Cc1c[nH]cn1)C(N)=O.O=C(O)C(F)(F)F`, the Activity was found to be 77.7% in series [1], 10.2% in [5], 7.7 nmol/min in series [6] and 31.6% in [7]. In addition, the Stability entry in [2] is recorded as “Stable”. The TIME in series [4] stood at 1.07 h.

On to `CCCCOc1ccc(CNC(=O)[C@H](Cc2c[nH]cn2)NC(=O)CCN)cc1.O=C(O)C(F)(F)F`, for which the Activity in series [1] was determined as 80.7%; in series [5], 8.8%; in series [6], 10 nmol/min; in [7] it was 32.6%. The Stability result in series [2] is “Stable”. The log distribution coefficient (logD) in series [3] was -0.13. Besides, the TIME in series [4] was 0.817 h.

Consider `NCCC(=O)N[C@@H](Cc1cnc[nH]1)C(=O)O` [CARNOSINE], for which the Stability entry in series [2] is “Stable”. In addition, in series [13], the Activity entry is listed as “Non-toxic”.

`NCCC(=O)N[C@@H](Cc1c[nH]cn1)C(=O)NCC1CCCCC1.O=C(O)C(F)(F)F`: the Activity in series [1] was 62.5%; in [5], 12.8%; in series [6], 5.6 nmol/min; in [7], 28.2%. Besides, the Stability result in [2] is “Stable”. In addition, the logD in [3] is -0.94. Moreover, the TIME in [4] was found to be 1.42 h.

`CCCCCCCCCCNC(=O)[C@H](Cc1c[nH]cn1)NC(=O)CCN.O=C(O)C(F)(F)F`: in series [2], the Stability entry is “Stable”. Besides, the log distribution coefficient (logD) in series [3] was 0.85. Moreover, in series [4], the TIME turned out to be 0.15 h. The Activity in series [6] is 21 nmol/min.

Turning to `CCOC[C@H](Cc1c[nH]cn1)NC(=O)CCN.O=C(O)C(F)(F)F`, the Activity in series [1] worked out at 86.2%; in series [5], 17.9%; in series [6], 12.2 nmol/min; in [7], 60.7%. The Stability entry in [2] is listed as “Stable”. Besides, the pH-dependent lipophilicity (logD) in series [3] was -2.17. For the same compound, the TIME in [4] was -0.0667 h.

With `CCCCCCCCNC(=O)[C@H](Cc1c[nH]cn1)NC(=O)CCN.O=C(O)C(F)(F)F`, the Activity is 86.7% in [1], 12.8% in series [5], 11.8 nmol/min in series [6] and 49.7% in [7]. Besides, the Stability result in series [2] is on record as “Stable”. In series [3], this compound had a log distribution coefficient (logD) of -0.23. In addition, in series [4], the TIME was determined as 0.717 h.

Take `CCCCCCNC(=O)[C@H](Cc1c[nH]cn1)NC(=O)CCN.O=C(O)C(F)(F)F`: the Activity worked out at 75.9% in series [1], 12% in series [5], 6.7 nmol/min in [6] and 35.4% in [7]. In series [2], the Stability result was “Stable”. The compound also came in with a logD in [3] of -0.88. In addition, the TIME in [4] is 1.32 h.

As for `CNC(=O)[C@H](Cc1c[nH]cn1)NC(=O)CCN.O=C(O)C(F)(F)F`, the Activity came to 75.4% in series [1], 8% in series [5], 6.8 nmol/min in [6] and 35.2% in series [7]. For the same compound, the Stability result in [2] is reported as “Stable”. Further, the TIME in series [4] was determined as 1.25 h.
